# Assay outcomes as filed in PubChem.
# The sample as a whole holds a higher share of hits than the screen did.
# CHOP UPR activ – activators of apoptotic arm of unfolded protein response (CHOP) | 330,000 tested, 0.34% active | activation, % at 10 µM | CHO-CHOP luciferase reporter, UPR activation, luminescence; percent of tunicamycin response over DMSO baseline;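 active means at 10 µM dose, activation of 40% or more, normalized to positive control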;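 further: 100% = tunicamycin at 10 µg/mL and 0% = DMSO alone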
#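 Dosing – one dose, 10 µM in 0.5% DMSO · System – CHO-CHOP cells, stable luciferase reporter of PERK-eIF2a-CHOP signalling · Input – 500 cells/well · Control set – tunicamycin 10 µg/mL final as positive, DMSO-only wells as negative · Timing – 6 h compound treatment, 37 °C · Measure – % activation vs tunicamycin · Technique – luminescence read with Steady-Glo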
# UPR XBP1 act – adaptive UPR (XBP1) activation. AID 463104. 330,000 tested, 0.33% active. CHO-XBP1 luciferase reporter, IRE1-XBP1 UPR activation, luminescence; percent of tunicamycin response, DMSO as zero. activation, % at 20 µM;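 active means versus positive control, 20 µM dose yields 30% or more activation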;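 further: 100% = tunicamycin at 10 µg/mL and 0% = DMSO only wells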
#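 Material: IRE1-XBP1 luciferase reporter CHO line / Quantity: one thousand reporter cells per well / Buffer or medium: F12 with 10% serum / Compound: 20 µM single concentration, DMSO 1% / Times: 6 h treatment, 37 °C / Detection: Steady-Glo luciferase glow luminescence, 10 min after reagent addition / Benchmarks: tunicamycin high, DMSO low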
# 697 NFkB inh – lowers PMA/ionomycin-induced NF-kB signal in 697 B cells. 697 B-cell NF-kB luciferase reporter, 16 h. AID 435022. 330,000 tested, 0.33% active. inhibition, % at 4 µM; in the data active means inhibition above about 35%
# CHOP inh – inhibitors of CHOP induction in ER stress response; AID 2732; 220,000 tested, 3.8% active; inhibition, % at 10 µM; CHO-K1 CHOP-promoter luciferase, tunicamycin-induced, 15-18 h;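 active means compounds that reduced the stress-induced luciferase reporter signal by more than about 70% of percent inhibition, limit read from the data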;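 further: 0% = tunicamycin plus vehicle and 100% = wells without tunicamycin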
# Jurkat NFkB inh – lowers PMA/ionomycin-induced NF-kB signal in Jurkat cells; inhibition, % at 4 µM; PMA/ionomycin-induced NF-kB luciferase reporter, luminescence; 330,000 tested, 0.53% active; in the data active means inhibition above about 50%
# Jurkat NFkB conf – inhibitors of the PMA/ionomycin-induced NF-kB reporter in Jurkat cells, retest | shares compounds with Jurkat NFkB inh | Jurkat NF-kB luciferase, 16 h | inhibition, % at 4 µM | 2,700 tested, 27% active;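 active means inhibition reaching about 45% at 4 µM in either replicate, limit read from the data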;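 further: plate controls were PMA/ionomycin stimulated DMSO wells for no effect and unstimulated DMSO wells for full effect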
# * hit, by the source's call; / = no result shown.
SMILES,CHOP UPR activ,UPR XBP1 act,697 NFkB inh,CHOP inh,Jurkat NFkB inh,Jurkat NFkB conf
Cc1ccc(C)c(N=Nc2ccc(O)c3ncccc23)c1,13,-6,-103,103*,78*,66*
CCN(c1ccc(NC(=O)CSCc2c(C)noc2C)cc1)C(C)C,-2,-2,10,/,-13,/
CCOC(=O)c1cc([N+](=O)[O-])sc1NC(=O)c1ccc(S(=O)(=O)N2CC3(C)CC2CC(C)(C)C3)cc1 (centres undefined),25,18,-3,31,57*,25
CC(OC(=O)CCOc1ccccc1)C(=O)NC1CC1 (centres undefined),1,2,18,/,8,/
O=C(NCCc1ccccc1)c1ccc2c(c1)OCCO2,-9,-12,22,/,54*,70*
O=C(Nc1ccncc1)c1ccc(Cl)c(S(=O)(=O)N2CCc3ccccc32)c1,4,-4,-17,/,60*,79*
CCOc1ccccc1N1CC(O)=C(c2nc3ccccc3s2)C1=N,2,5,-11,/,59*,47
Clc1ccc2nc(-c3ccc(Br)s3)cn2c1,-5,-3,-151,75*,-179,-100
O=C(CN1CCN(Cc2ccccc2)CC1)Nc1ccc([N+](=O)[O-])cc1C(=O)Nc1ccccc1F,3,1,11,23,7,/
C#CC[N+](C)(C)CCCCCCCCCC,3,1,-7,1,30,/
Cc1cccn2c(=O)nc(SCC(=O)Nc3ccc4c(c3)OCO4)nc12,-1,-1,-4,/,-2,/
COc1ccc(-c2c(C#N)c(N)nc3c2CCc2ccccc2-3)cc1OC,1,6,24,45,67*,44
COC(=O)c1ccc(-c2ccc(Cl)cc2)nc1C,1,2,-181,26,-172,-95
COCCNc1nnc(SCC(=O)c2c[nH]c3ccccc23)s1,/,/,/,20,/,/
Cc1ccc(C(=O)Nc2nc3ccccc3s2)s1,0,-2,-156,-3,-211,-109
COc1ccc(C2c3ccc4ccccc4c3Oc3ncn(CCN(C)C)c(=N)c32)cc1 (centres undefined),4,5,19,/,51*,4
COc1ccc(CCC(=O)OCC(=O)N(CC(C)C)c2c(N)n(Cc3ccccc3)c(=O)[nH]c2=O)cc1,1,0,1,/,-3,/
COc1cc(CN(C(=S)NCC(=O)NC2CC2)C2CCCC2)cc(OC)c1OC,1,0,1,10,11,/
Cc1ccc(C(=O)c2cc([N+](=O)[O-])ccc2N2CCCCC2)cc1,0,15,32,17,56*,53*
CN(C)CCNC(=O)C(=O)Nc1ccc2c(c1)N(S(=O)(=O)c1cccs1)CCC2,-1,1,9,/,65*,14
Cc1cc(C(C)(C)C)cc(C)c1C[n+]1ccc2ccccc2c1,-2,-1,19,/,77*,51*
Cc1cc(N2CCN(Cc3cn(C)nc3-c3cccc(Cl)c3)CC2)cc(C)n1,1,-2,-23,-2,62*,5
O=C(c1ccc(OC2CCN(CCc3ccccc3)CC2)cc1)N1CCC(CO)CC1,0,-2,12,/,-12,/
CCN1C(=O)CSC1=NC12CC3CC(CC(C3)C1)C2,-3,-4,10,38,-1,/
Cc1cc(NCCN2CCOCC2)n2nc(C)c(-c3ccccc3)c2n1,2,0,15,-25,-3,/
SMILES,CHOP UPR activ,UPR XBP1 act,697 NFkB inh,CHOP inh,Jurkat NFkB inh,Jurkat NFkB conf
CC(=O)Nc1ccc(S(=O)(=O)N2CCSc3ccccc32)cc1,-2,-1,-79,/,56*,49*
CCN(CC)c1ccc(NC(=O)c2cc(OC)cc(OC)c2)c(C)c1,0,6,-28,/,60*,43
COC(=O)[C@@H]1C[C@@]2(O)[C@H](O)[C@H](O)[C@H](O)C[C@H]2N1Cc1ccc(-c2ccccc2)cc1,0,4,5,3,-14,/
COc1cccc2sc3ccc(C#CC4(O)CCCCC4)cc3c(=O)c12,3,8,-117,/,-194,-47
CCOc1ccc(CCNC(=O)COC(=O)c2nccnc2N)cc1OCC,0,-3,26,/,2,/
CC(=O)Nc1ccc(S(=O)(=O)Nc2nc3ccccc3nc2Nc2ccc(N)cc2)cc1,0,0,14,16,13,/
COC(=O)CNC(=O)CSc1nc(N)cc(=O)[nH]1,-3,3,16,-18,0,/
COc1ccc(CNC(=O)Cn2nnc(-c3ccc(NC(=O)C4CCCCC4)cc3)n2)cc1,4,3,-21,-5,-60,/
c1ccc(C2CC(c3ccccc3)n3ncnc3N2)cc1 (centres undefined),-1,-1,-10,22,-4,/
CC#CC(=O)N1CCC(n2nccc2NC(=O)c2ccc3c(c2)OCO3)CC1,-1,-5,9,/,74*,36
COc1ccccc1N1CCN(C(=O)c2ccc3[nH]c(C)c(C)c3c2)CC1,-2,1,8,/,54*,17
CCc1cccc2c(C(=O)CN3C(=O)NC4(CCCCCC4)C3=O)c[nH]c12,-1,1,-15,/,94*,16
COc1ccc(-n2c(=O)c3c4c(sc3n3c(=S)[nH]nc23)COC(C(C)C)C4)cc1 (centres undefined),1,1,15,31,11,/
COCCCNC(=S)N(CCCO)Cc1cc2cc3c(cc2[nH]c1=O)OCO3,0,-4,-30,/,-14,/
CCN(CC(=O)Nc1ccc(Br)cc1)C(=O)Cc1cccc(F)c1,0,-3,22,/,10,/
Cc1ccc(NC(=O)CN2C(=O)NC(C)(C3CC3)C2=O)c([N+](=O)[O-])c1 (centres undefined),1,-2,11,/,-7,/
CCOC(=O)C1=C(C)N=c2s/c(=C\c3ccc(OCC(=O)O)cc3)c(=O)n2C1c1ccccc1 (centres undefined),-1,-6,9,/,3,/
COc1ccccc1NS(=O)(=O)c1cccc(C(=O)NCC(c2ccco2)N(C)C)c1 (centres undefined),0,-2,-1,/,7,/
CN1CCN(c2ccccc2NC(=O)c2ccc(-c3ccc(Br)cc3)o2)CC1,2,3,-88,/,50*,12
COc1cc2c(cc1NC(C)=O)CCCC2,-2,1,28,12,5,/
O=C(Nc1ccc2c(c1)CCC2)c1cccs1,3,4,-145,5,-176,-108
CCCCc1ccc(NC(=O)c2ccc(N(C)S(C)(=O)=O)cc2)cc1,-1,0,-30,-22,50*,54*
COc1ccc(C(=O)Nc2ccc(Cl)cc2C(=O)NCc2ccco2)cc1,0,2,-42,7,52*,4
NC(=O)CC(NC(=O)Cc1ccc(Br)cc1)c1ccc(NCC2CC2)c([N+](=O)[O-])c1 (centres undefined),-2,-3,8,77*,51*,24
Cc1cccc(N2CCN(C(=O)c3c(-c4ccccc4)noc3C)CC2)c1C,2,7,-51,/,68*,41
CCOc1ccccc1Nc1nc(-c2sc(NC(=O)c3ccccc3)nc2C)cs1,-1,0,-31,32,-22,/
CC(C)(C)c1ccc(NC(=O)c2ccccc2)c([N+](=O)[O-])c1,3,6,-192,-14,-163,-97
